Experimental findings from ChEMBL document CHEMBL1151686, “Antimalarial activity enhancement in hydroxymethylcarbonyl (HMC) isostere-based dipeptidomimetics targeting malarial aspartic protease plasmepsin” (Bioorg Med Chem, 2008) are described below.

The target of one data set is Plasmepsin II (Plasmodium falciparum, UniProt P46925). The data set is described as follows: Inhibition of Plasmodium falciparum plasmepsin-2. The method in brief: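 Plm II (400 nM) hydrolysis of chromogenic substrate H-Ala-Leu-Glu-Arg-Thr-Phe-Phe(p-NO2)-Ser-Phe-Pro-Thr-OH (163 μM) in 10 mM sodium formate pH 4.0, 2% DMSO, 25 °C, with increasing inhibitor. Rates fitted to tight-binding competitive inhibition equations for Ki.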

Another data set deals with Plasmodium falciparum. The data set is described as follows: Antimalarial activity against chloroquine-sensitive Plasmodium falciparum NF54 in type O+ human erythrocytes after 48 hrs as reduced [3H]hypoxanthine uptake. The class given is functional, organism-based. The method in brief:
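NF54 parasites grown in 2.4% O+ human erythrocyte suspension in RPMI 1640 with 25 mM HEPES, 27 mM NaHCO3, 10% heat-inactivated O+ human serum, under 3% O2/4% CO2/93% N2. Compounds serially diluted in 0.2% DMSO medium, incubated with culture 48 h, then 0.6 μCi [3H]hypoxanthine added for 20 h. Harvested on glass filters, scintillation counted. IC50 from dose-response curves.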

A short description of data set [1]: Cytotoxicity against rat L6 cells after 72 hrs by Alamar blue resazurin assay. The class given is cell-based. Conditions: read-out: TD50.
Data set [2] deals with Protease (Human immunodeficiency virus 1) (UniProt Q9YQ12). The data set is described as follows: Inhibition of recombinant HIV1 protease at 50 nM. Summed up: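 Recombinant HIV-1 PR (2 μg/mL stock) was mixed with inhibitor (500 nM solution in DMSO) in MES–NaOH pH 5.5 buffer containing DTT, EDTA and 1 M NaCl. The reaction was started with substrate H-Lys-Ala-Arg-Val-Tyr-Phe(p-NO₂)-Glu-Ala-Nle-NH₂ (1.0 mM solution) and run 15 min at 37 °C, then stopped with 1M HCl. The cleaved N-terminal fragment was quantified by reversed-phase C18 HPLC.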
Chain of Protease (Human immunodeficiency virus 1) (Q9YQ12 as listed by the source): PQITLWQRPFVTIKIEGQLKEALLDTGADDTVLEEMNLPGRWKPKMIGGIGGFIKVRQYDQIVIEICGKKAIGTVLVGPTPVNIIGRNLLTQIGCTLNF

Chain of Plasmepsin II (P46925 whole entry): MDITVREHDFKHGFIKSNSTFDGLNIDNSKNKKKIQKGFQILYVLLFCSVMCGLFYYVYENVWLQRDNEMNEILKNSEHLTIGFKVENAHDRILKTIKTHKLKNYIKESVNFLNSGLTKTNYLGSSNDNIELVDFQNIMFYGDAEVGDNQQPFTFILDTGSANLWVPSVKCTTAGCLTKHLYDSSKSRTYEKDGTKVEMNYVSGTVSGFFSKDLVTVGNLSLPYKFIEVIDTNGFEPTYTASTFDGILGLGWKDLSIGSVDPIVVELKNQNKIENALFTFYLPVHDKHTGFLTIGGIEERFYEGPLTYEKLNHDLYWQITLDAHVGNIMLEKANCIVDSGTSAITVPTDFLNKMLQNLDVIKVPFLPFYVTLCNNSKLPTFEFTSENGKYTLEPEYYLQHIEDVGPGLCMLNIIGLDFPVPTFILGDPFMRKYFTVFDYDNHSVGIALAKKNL

As for `Cc1cc(NCc2cccnc2)cc(C)c1OCC(=O)N[C@@H](Cc1ccccc1)[C@H](O)C(=O)N1CSC(C)(C)[C@H]1C(=O)N[C@H]1c2ccccc2C[C@H]1O`, the inhibition constant (Ki) on Plasmepsin II was 21 nM. This molecule gave an EC50 in the data set on Plasmodium falciparum of 500 nM. Also, the CC50 at 72 h in data set [1] was > 120000 nM. Further, the inhibition in data set [2] came to 91%.
